Experimental data: ChEMBL document CHEMBL3351885, “Putative kappa opioid heteromers as targets for developing analgesics free of adverse effects” (J Med Chem, 2014)
Activity calls are given as the source filed them.

Tests used:
[1] = tested on: Mus musculus; assay: Induction of aversion in ICR-CD1 mouse at 0.1 to 1 mg/kg, sc by conditioned place preference assay; format: organism-based; parameters: dose 0.1-1 mg/kg, route subcutaneous; details: in vivo
Procedure, shortened: (§1)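 Two-chamber place conditioning with rod versus mesh floors. Bias was taken in a 20 min free-exploration pretest, and groups were counterbalanced. Drug or vehicle (saline with 1% DMSO) was paired with one chamber and saline with the other, injected sc 20 min before 30 min confinement. Four drug and four saline sessions alternated daily. Tests of 20 min came after the 4th and 8th sessions. Score = change in CS+ time from pretest; Bonferroni t test against vehicle.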

[2] = tested on: Mus musculus; assay: Antinociceptive effect in intrathecally dosed ICR-CD1 mouse assessed as drug tolerance development measured after 25 hrs by tail flick test; format: functional, organism-based
Procedure, shortened: (§2)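 Acute tolerance: the highest (ED80−90) dose of the day-1 dose-response curve was given again 24 h later to the same mice in the tail-flick test. No significant difference between days was scored as no tolerance.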

[3] = biological target: T1, Opioid receptors; mu & kappa (Homo sapiens) (UniProt P41145+P35372); assay: Agonist activity at human mu-kappa opioid receptor expressed in HEK293 cells assessed as induction of intracellular calcium release by FLIPR assay; format: functional, cell-based
T1 sequence (P35372 whole entry, looked up): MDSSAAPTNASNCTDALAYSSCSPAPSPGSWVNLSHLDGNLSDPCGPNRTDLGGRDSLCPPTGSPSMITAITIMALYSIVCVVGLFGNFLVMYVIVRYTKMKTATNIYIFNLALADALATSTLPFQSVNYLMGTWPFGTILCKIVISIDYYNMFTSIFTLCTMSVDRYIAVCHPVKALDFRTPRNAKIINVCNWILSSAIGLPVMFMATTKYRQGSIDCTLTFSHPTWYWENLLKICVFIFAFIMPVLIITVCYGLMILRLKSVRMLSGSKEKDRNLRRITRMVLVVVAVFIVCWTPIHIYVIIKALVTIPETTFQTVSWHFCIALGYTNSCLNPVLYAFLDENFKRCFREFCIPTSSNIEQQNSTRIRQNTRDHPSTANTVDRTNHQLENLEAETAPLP
T1 sequence (P41145 whole entry, looked up): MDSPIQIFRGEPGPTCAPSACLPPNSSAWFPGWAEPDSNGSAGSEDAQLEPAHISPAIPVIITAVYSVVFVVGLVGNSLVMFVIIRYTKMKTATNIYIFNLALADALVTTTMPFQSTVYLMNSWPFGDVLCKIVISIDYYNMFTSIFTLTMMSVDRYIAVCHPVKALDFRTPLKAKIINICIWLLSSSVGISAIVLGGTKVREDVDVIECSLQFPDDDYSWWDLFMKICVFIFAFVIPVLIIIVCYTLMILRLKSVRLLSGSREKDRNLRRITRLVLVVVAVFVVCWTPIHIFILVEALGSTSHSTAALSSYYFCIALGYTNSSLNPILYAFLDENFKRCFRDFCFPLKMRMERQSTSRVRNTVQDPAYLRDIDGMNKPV
Procedure, shortened: (§3)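 HEK293 cells stably carrying chimeric Δ6-Gαqi-myr, transiently transfected with one or two opioid receptor cDNAs (200 ng/20000 cells, Lipofectamine 2000). Cells were reseeded at 24 h and assayed 48 h post-transfection with a FLIPR Ca2+ kit. Fluorescence was read for 90 s after ligand addition to build concentration-response curves; mean ± SEM, n = 3−5.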

[4] = tested on: Mus musculus; assay: Potency ratio, ratio,of ED50 for antinociceptive effect in intracerebroventricularly dosed ICR-CD1 mouse to ED50 for intrathecally dosed ICR-CD1 mouse by tail flick test; format: functional
[5] = biological target: Kappa-type opioid receptor (Homo sapiens) (UniProt P41145); assay: Agonist activity at human kappa opioid receptor expressed in HEK293 cells assessed as induction of intracellular calcium release by FLIPR assay; format: functional, cell-based; procedure, shortened: as §3
Kappa-type opioid receptor (Homo sapiens), sequence (P41145 whole entry): as the sequence (P41145 whole entry, looked up) above

[6] = biological target: Opioid receptors; mu & delta (Homo sapiens) (UniProt P41143+P35372); assay: Agonist activity at human mu-delta opioid receptor expressed in HEK293 cells assessed as induction of intracellular calcium release by FLIPR assay; format: functional, cell-based; procedure, shortened: as §3
Opioid receptors; mu & delta (Homo sapiens), sequence (P35372 whole entry, looked up): as the sequence (P35372 whole entry, looked up) above
Opioid receptors; mu & delta (Homo sapiens), sequence (P41143 whole entry, looked up): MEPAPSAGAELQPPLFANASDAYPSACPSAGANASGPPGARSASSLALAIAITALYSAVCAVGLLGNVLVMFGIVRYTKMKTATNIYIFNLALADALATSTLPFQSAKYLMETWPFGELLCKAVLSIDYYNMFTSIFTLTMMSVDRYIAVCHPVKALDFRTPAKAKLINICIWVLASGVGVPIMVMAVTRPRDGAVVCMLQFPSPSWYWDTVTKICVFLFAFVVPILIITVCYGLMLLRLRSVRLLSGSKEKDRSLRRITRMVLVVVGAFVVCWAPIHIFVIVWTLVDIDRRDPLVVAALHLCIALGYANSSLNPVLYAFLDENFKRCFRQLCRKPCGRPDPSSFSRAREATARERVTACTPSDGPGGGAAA

[7] = tested on: Mus musculus; assay: Antinociceptive effect in intrathecally dosed ICR-CD1 mouse by tail flick test; format: functional
Procedure, shortened: (§4)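 Male ICR-CD1 mice, 17−25 g. Tail-flick latency was taken before dosing and at the compound's peak time, with a 10 s cutoff. Response was expressed as %MPE = (test − control)/(10 − control) × 100. Three groups of 8−10 mice per dose-response curve, each mouse used once. ED50 with 95% CI came from nonlinear regression.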

[8] = biological target: T2, Opioid receptors; delta & kappa (Homo sapiens) (UniProt P41145+P41143); assay: Agonist activity at human delta-kappa opioid receptor expressed in HEK293 cells assessed as induction of intracellular calcium release by FLIPR assay; format: functional, cell-based; procedure, shortened: as §3
T2 sequence (P41143 whole entry, looked up): as above
T2 sequence (P41145 whole entry, looked up): as the sequence (P41145 whole entry, looked up) above

[9] = tested on: Mus musculus; assay: Antinociceptive effect in intracerebroventricularly dosed ICR-CD1 mouse assessed as drug tolerance development measured after 25 hrs by tail flick test; format: functional, organism-based; procedure, shortened: as §2
[10] = tested on: Mus musculus; assay: Antinociceptive effect in intracerebroventricularly dosed ICR-CD1 mouse assessed as peak time for antinociceptive effect by tail flick test; format: functional
Procedure, shortened: (§5)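 Peak time in the mouse tail-flick test was set by measuring antinociception at 5, 10, 20, 30 and 60 min after dosing; latency cutoff 10 s; response expressed as %MPE.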

[11] = biological target: Delta-type opioid receptor (Homo sapiens) (UniProt P41143); assay: Agonist activity at human delta opioid receptor expressed in HEK293 cells assessed as induction of intracellular calcium release by FLIPR assay; format: functional, cell-based; procedure, shortened: as §3
Delta-type opioid receptor (Homo sapiens), sequence (P41143 whole entry): as the sequence (P41143 whole entry, looked up) above

[12] = tested on: Mus musculus; assay: Antinociceptive effect in intracerebroventricularly dosed ICR-CD1 mouse by tail flick test; format: functional; procedure, shortened: as §4
[13] = biological target: Mu-type opioid receptor (Homo sapiens) (UniProt P35372); assay: Agonist activity at human mu opioid receptor expressed in HEK293 cells assessed as induction of intracellular calcium release by FLIPR assay; format: functional, cell-based; procedure, shortened: as §3
Mu-type opioid receptor (Homo sapiens), sequence (P35372 whole entry): as the sequence (P35372 whole entry, looked up) above

[14] = tested on: Mus musculus; assay: Antinociceptive effect in intrathecally dosed ICR-CD1 mouse assessed as peak time for antinociceptive effect by tail flick test; format: functional; procedure, shortened: as §5
[15] = tested on: Mus musculus; assay: Antinociceptive effect in sc dosed ICR-CD1 mouse by tail flick test; format: functional; procedure, shortened: as §4
[16] = tested on: Mus musculus; assay: Antinociceptive effect in orally dosed ICR-CD1 mouse by tail flick test; format: functional; details: po; procedure, shortened: as §4
[17] = tested on: Mus musculus; assay: Ratio of antinociceptive effect in intrathecally dosed ICR-CD1 mouse in presence of 500 nmol naloxone to antinociceptive effect in intrathecally dosed ICR-CD1 mouse in absence of 500 nmol naloxone; format: functional
[18] = biological target: T1, Opioid receptors; mu & kappa (Homo sapiens); assay: Agonist activity at human mu-kappa opioid receptor expressed in HEK293 cells assessed as induction of beta-arrestin 2 recruitment incubated for 60 mins by fluorescent microscopy; format: cell-based
Procedure, shortened: (§6)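 HEK293 cells were transiently transfected with single or paired opioid receptors, replated on chamber slides after 24 h and left overnight. Ligands in serum-free medium were applied for 60 min at 37 °C. Cells were fixed in 4% paraformaldehyde, then stained with goat anti-β-arrestin2 (1 μg/mL, 4 °C overnight), fluorescent anti-goat secondary (30 min, RT) and DAPI. A brighter membrane on fluorescence microscopy scored as recruitment.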

[19] = biological target: Mu-type opioid receptor (Homo sapiens) (UniProt P35372); assay: Agonist activity at human mu opioid receptor expressed in HEK293 cells assessed as induction of beta-arrestin 2 recruitment incubated for 60 mins by fluorescent microscopy; format: cell-based; procedure, shortened: as §6
[20] = tested on: Mus musculus; assay: Antinociceptive effect in ICR-CD1 mouse dosed intrathecally twice on day 1 and day 2 followed by injection with same dose on day 3 by tail flick test; format: functional
[21] = biological target: Delta-type opioid receptor (Homo sapiens) (UniProt P41143); assay: Agonist activity at human delta opioid receptor expressed in HEK293 cells assessed as induction of beta-arrestin 2 recruitment incubated for 60 mins by fluorescent microscopy; format: cell-based; procedure, shortened: as §6
[22] = biological target: Kappa-type opioid receptor (Homo sapiens) (UniProt P41145); assay: Agonist activity at human kappa opioid receptor expressed in HEK293 cells assessed as induction of beta-arrestin 2 recruitment incubated for 60 mins by fluorescent microscopy; format: cell-based; procedure, shortened: as §6
[23] = tested on: Mus musculus; assay: Antinociceptive effect in intrathecally dosed ICR-CD1 mouse co-treated with delta opioid receptor antagonist NTB by tail flick test; format: functional, organism-based
[24] = tested on: Mus musculus; assay: Physical dependence in ICR-CD1 mouse assessed as induction of jumps over 10 mins period at 2.5 to 10 mg/kg, sc dosed three times daily for 4 days and 10 mg/kg, sc on day 5 followed 3 hrs later by single 10 mg/kg, sc naloxone; format: organism-based; details: in vivo
Procedure, shortened: (§7)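 Mice received sc drug three times daily for 4 days (2.5−10 mg/kg), then 10 mg/kg on day 5, with sc naloxone 3 h later. Jumps were counted over 10 min. A morphine group served as control.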

[25] = tested on: Mus musculus; assay: Rewarding effect in ICR-CD1 mouse at 0.3 to 10 mg/kg, sc by conditioned place preference assay; format: functional, organism-based; procedure, shortened: as §1
[26] = biological target: T2, Opioid receptors; delta & kappa (Homo sapiens); assay: Agonist activity at human kappa-delta opioid receptor expressed in HEK293 cells assessed as induction of beta-arrestin 2 recruitment incubated for 60 mins by fluorescent microscopy; format: cell-based; procedure, shortened: as §6
[27] = tested on: Mus musculus; assay: Antinociceptive effect in sc dosed ICR-CD1 mouse by tail flick test relative to morphine; format: functional
[28] = tested on: Mus musculus; assay: Physical dependence in ICR-CD1 mouse assessed as induction of jumps over 10 mins period at 2.5 to 10 mg/kg, sc dosed three times daily for 4 days and 10 mg/kg, sc on day 5 followed 3 hrs later by single 50 mg/kg, sc naloxone; format: organism-based; details: in vivo; procedure, shortened: as §7
[29] = tested on: Mus musculus; assay: Rewarding effect in ICR-CD1 mouse at 0.3 to 10 mg/kg, sc in presence of naloxone by conditioned place preference assay; format: functional, organism-based
[30] = tested on: Mus musculus; assay: Antinociceptive effect in intrathecally dosed ICR-CD1 mouse co-treated with mu opioid receptor antagonist beta-FNA by tail flick test; format: functional, organism-based
[31] = tested on: Mus musculus; assay: Antinociceptive effect in intrathecally dosed ICR-CD1 mouse co-treated with kappa opioid receptor antagonist norB-NI by tail flick test; format: functional, organism-based
[32] = tested on: Mus musculus; assay: Induction of aversion in ICR-CD1 mouse at 0.3 to 10 mg/kg, sc by conditioned place preference assay; format: organism-based; parameters: dose 0.3-10 mg/kg, route subcutaneous; details: in vivo; procedure, shortened: as §1

SMILES	Activity [2]	Activity [3]	Ratio ED50 [4]	Activity [5]	Activity [6]	ED50 [7]	Activity [8]	Activity [9]	Time [10]	Activity [11]	ED50 [12]	Activity [13]	Time [14]	MPE [7]	MPE [12]	other results
COC(=O)[C@@H]1C[C@H](OC(C)=O)C(=O)[C@H]2[C@@]1(C)CC[C@H]1C(=O)O[C@H](c3ccoc3)C[C@]21C [SALVINORIN A]																Activity [1]: Toxic
O=C(N[C@@H]1CC[C@@]2(O)[C@H]3Cc4ccc(O)c5c4[C@@]2(CCN3CC2CC2)[C@H]1O5)c1cc2ccccc2o1	Active	Active	3	Active	Active	191.9 pmol	Active	Active	10 min	Active	580.8 pmol	Active	10 min			
O=C(N[C@@H]1CC[C@@]2(O)[C@H]3Cc4ccc(O)c5c4[C@@]2(CCN3CC2CC2)[C@H]1O5)c1ccc2[nH]ccc2c1		Active					Active						20 min	<60%	<60%	
O=C(N[C@@H]1CC[C@@]2(O)[C@H]3Cc4ccc(O)c5c4[C@@]2(CCN3CC2CC2)[C@H]1O5)c1cc2cc(Cl)ccc2[nH]1		Active					Active						20 min	<60%	<60%	
CN1CC[C@]23c4c5ccc(O)c4O[C@H]2[C@@H](O)C=C[C@H]3[C@H]1C5 [MORPHINE]																ED50 [15]: 7.8 mg/kg; ED50 [16]: 2.51 mg/kg
O=C(N[C@@H]1CC[C@@]2(O)[C@H]3Cc4ccc(O)c5c4[C@@]2(CCN3CC2CC2)[C@H]1O5)c1c[nH]c2ccccc12	Active	Active				29.39 pmol	Active						20 min		<60%	
O=C(N[C@@H]1CC[C@@]2(O)[C@H]3Cc4ccc(O)c5c4[C@@]2(CCN3CC2CC2)[C@H]1O5)c1cc2ccccc2[nH]1	Active	Active	59	Active	Active	21.27 pmol	Active	Active	10 min	Active	1252.2 pmol	Active	10 min			Ratio [17]: 15; Activity [18]: inactive; Activity [19]: Active; ED50 [20]: 29.47 pmol; Activity [21]: Active; Activity [22]: Active; Activity [23]: Active; Activity [24]: Non-toxic; Activity [25]: Dose-dependent effect; Activity [26]: inactive; ED50 [15]: 0.97 mg/kg; Ratio ED50 [27]: 9; ED50 [16]: 9.08 mg/kg; Activity [28]: Non-toxic; Activity [29]: inactive; Activity [30]: Active; Activity [31]: Active; Activity [32]: Non-toxic
O=C(N[C@@H]1CC[C@@]2(O)[C@H]3Cc4ccc(O)c5c4[C@@]2(CCN3CC2CC2)[C@H]1O5)c1cc2cc(F)ccc2[nH]1	inactive				Active	295 pmol	inactive						10 min		<60%	
O=C(N[C@@H]1CC[C@@]2(O)[C@H]3Cc4ccc(O)c5c4[C@@]2(CCN3CC2CC2)[C@H]1O5)c1cc2ccccc2s1		Active		Active	Active		Active			Active		Active	20 min	<60%	<60%	
Cn1c(C(=O)N[C@@H]2CC[C@@]3(O)[C@H]4Cc5ccc(O)c6c5[C@@]3(CCN4CC3CC3)[C@H]2O6)cc2ccccc21	Active	Active	24	Active	Active	23.06 pmol	Active	Active	10 min	Active	550.4 pmol	Active	10 min			
